Assay [1] has as its system Rattus norvegicus. Kind of assay: Locomotor activity in normal rat at 50 umol/kg expressed as percent of control. Type of assay: functional. The procedure, abridged: (§1)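 Untreated rats were given the test drug sc. Locomotor activity was recorded with motility meters and expressed as percent of controls, with significance by Student's t test (p < 0.05).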
In assay [2] the test system is Rattus norvegicus. Kind of assay: DOPA accumulation in normal rat striatal region at of 50 umol/kg expressed as percent of control. Type of assay: functional.
Assay [3] deals with Rattus norvegicus. The assay is described as follows: Locomotor activity in normal rat at 12.5 umol/kg expressed as percent of control. Type of assay: functional. The gist of the method: as §1
Assay [4] deals with Rattus norvegicus. The assay is described as follows: DOPA accumulation in normal rat cortex at of 50 umol/kg expressed as percent of control. Type of assay: functional.
Assay [5] has as its system Rattus norvegicus. The assay is described as follows: DOPA accumulation in normal rat limbic region at 50 umol/kg expressed as percent of control. Type of assay: functional, Limbic system.
The subject of assay [6] is Rattus norvegicus. The assay is described as follows: DOPA accumulation in reserpine-pretreated rat striatal region after subcutaneous administration of 50 umol/kg; Range is 1.7-4. The following applies: sc. Type of assay: functional.
For assay [7], the target named is T1, D(2) dopamine receptor (Rattus norvegicus, UniProt P61169). Kind of assay: In vitro inhibition of [3H]spiperone binding to Dopamine receptor D2 in rat striatal membranes. The format is cell membranes, Membrane.
The target in assay [8] is T1, D(2) dopamine receptor. The assay is described as follows: In vitro inhibition of [3H]N-0437 binding to Dopamine receptor D2 in rat striatal membranes. The format is cell membranes, Membrane.
The subject of assay [9] is Rattus norvegicus. Kind of assay: DOPA accumulation in reserpine-pretreated rat limbic region after subcutaneous administration of 50 umol/kg; Range is 1.1-6.5. The format is functional. The following applies: Limbic system, sc.
The test system of assay [10] is Rattus norvegicus. Kind of assay: Locomotor activity in reserpine-pretreated rat at the dose of 50 umol/kg; Accumulation counts/30 min. Type of assay: functional.
Assay [11] has as its system Rattus norvegicus. The assay is described as follows: DOPA accumulation in normal rat striatal region at 50 umol/kg expressed as percent of control. Type of assay: functional.
The subject of assay [12] is Rattus norvegicus. Kind of assay: DOPA accumulation in normal rat cortex at 50 umol/kg expressed as percent of control; Inactive. The format is functional, organism-based.
The test system of assay [13] is Rattus norvegicus. Kind of assay: Locomotor activity in normal rat at 3.1 umol/kg expressed as percent of control. The format is functional. The procedure, abridged:
as §1

Assay [14] has as its system Rattus norvegicus. Kind of assay: DOPA accumulation in normal rat limbic region at 100 umol/kg expressed as percent of control. Type of assay: functional, Limbic system.
Assay [15] deals with Rattus norvegicus. Kind of assay: DOPA accumulation in normal rat cortex at 100 umol/kg expressed as percent of control. The format is functional.
Assay [16] concerns Rattus norvegicus. Kind of assay: Locomotor activity in normal rat at 100 umol/kg expressed as percent of control. The format is functional. The procedure, abridged: as §1
The subject of assay [17] is Rattus norvegicus. Kind of assay: DOPA accumulation in normal rat striatal region at 100 umol/kg expressed as percent of control. Type of assay: functional.
In assay [18] the test system is Rattus norvegicus. Kind of assay: Locomotor activity in reserpine-pretreated ratat the dose of 50 umol/kg; Accumulation counts/30 min. Type of assay: functional.
In assay [19] the test system is Rattus norvegicus. The assay is described as follows: DOPA accumulation in normal rat cortex at 27 umol/kg expressed as percent of control; Inactive. Type of assay: functional, organism-based.
For assay [20], the system named is Rattus norvegicus. Kind of assay: DOPA accumulation in normal rat limbic region at 27 umol/kg expressed as percent of control. Type of assay: functional, Limbic system.
Assay [21] has as its system Rattus norvegicus. Kind of assay: DOPA accumulation in normal rat striatal region at 27 umol/kg expressed as percent of control. The format is functional.
Assay [22] has as its system Rattus norvegicus. The assay is described as follows: DOPA accumulation in reserpine-pretreated rat limbic region after subcutaneous administration. The format is functional. Particulars: Limbic system, sc.
Assay [23] deals with Rattus norvegicus. Kind of assay: DOPA accumulation in reserpine-pretreated rat striatal region after subcutaneous administration. The format is functional. The following applies: sc.
Assay [24] concerns Rattus norvegicus. The assay is described as follows: Locomotor activity in reserpine-pretreated ratat the dose of 13 umol/kg; Accumulation counts/30 min. Type of assay: functional.
Assay [25] relates to Rattus norvegicus. Kind of assay: DOPA accumulation in normal rat limbic region at 0.8 umol/kg expressed as percent of control. Type of assay: functional, Limbic system.
Assay [26] concerns Rattus norvegicus. The assay is described as follows: DOPA accumulation in reserpine-pretreated rat cortex after subcutaneous administration; Inactive. Type of assay: functional, organism-based.
In assay [27] the test system is Rattus norvegicus. The assay is described as follows: DOPA accumulation in normal rat cortex at 0.8 umol/kg expressed as percent of control; Inactive. Type of assay: functional, organism-based.
Assay [28] has as its system Rattus norvegicus. Kind of assay: DOPA accumulation in normal rat striatal region at 0.8 umol/kg expressed as percent of control. The format is functional.
In assay [29] the test system is Rattus norvegicus. Kind of assay: Locomotor activity in normal rat at 213 umol/kg expressed as percent of control. Type of assay: functional.
Assay [30] has as its system Rattus norvegicus. The assay is described as follows: Locomotor activity in normal rat at 1.6 umol/kg expressed as percent of control. Type of assay: functional.
Assay [31] relates to Rattus norvegicus. The assay is described as follows: Locomotor activity in normal rat at 0.8 umol/kg expressed as percent of control. Type of assay: functional.
Assay [32] has as its system Rattus norvegicus. Kind of assay: DOPA accumulation in normal rat limbic region at 213 umol/kg expressed as percent of control. Type of assay: functional, Limbic system.
Assay [33] relates to Rattus norvegicus. Kind of assay: DOPA accumulation in normal rat cortex at 213 umol/kg expressed as percent of control; Inactive. The format is functional, organism-based.
For assay [34], the system named is Rattus norvegicus. The assay is described as follows: Locomotor activity in reserpine-pretreated ratat the dose of 213 umol/kg; Accumulation counts/30 min. The format is functional.
The test system of assay [35] is Rattus norvegicus. Kind of assay: DOPA accumulation in reserpine-pretreated rat cortex after subcutaneous administration of 50 umol/kg; Inactive. The format is functional, organism-based.
Assay [36] concerns Rattus norvegicus. Kind of assay: DOPA accumulation in normal rat cortex at 50 umol/kg expressed as percent of control. The format is functional.
Assay [37] concerns Rattus norvegicus. Kind of assay: DOPA accumulation in normal rat limbic region at 50 umol/kg expressed as percent of control; Inactive. Type of assay: functional, organism-based. Particulars: Limbic system.
Assay [38] concerns Rattus norvegicus. The assay is described as follows: DOPA accumulation in reserpine-pretreated rat limbic region after subcutaneous administration of 50 umol/kg; Range is 0.44-3.5. Type of assay: functional. The following applies: Limbic system, sc.
The test system of assay [39] is Rattus norvegicus. Kind of assay: DOPA accumulation in normal rat striatal region at 50 umol/kg expressed as percent of control; Inactive. Type of assay: functional, organism-based.
Assay [40] concerns Rattus norvegicus. Kind of assay: DOPA accumulation in normal rat striatal region at 12.5 umol/kg expressed as percent of control. Type of assay: functional.
Assay [41] relates to Rattus norvegicus. The assay is described as follows: DOPA accumulation in normal rat limbic region at 12.5 umol/kg expressed as percent of control. The format is functional, Limbic system.
Assay [42] relates to Rattus norvegicus. The assay is described as follows: DOPA accumulation in normal rat cortex at 12.5 umol/kg expressed as percent of control; Inactive. The format is functional, organism-based.
The test system of assay [43] is Rattus norvegicus. The assay is described as follows: Locomotor activity in normal rat at 25 umol/kg expressed as percent of control. The format is functional. The gist of the method: as §1
The test system of assay [44] is Rattus norvegicus. Kind of assay: DOPA accumulation in reserpine-pretreated rat striatal region after subcutaneous administration of 50 umol/kg; Inactive. The format is functional, organism-based.
Assay [45] relates to Rattus norvegicus. Kind of assay: DOPA accumulation in reserpine-pretreated rat limbic region after subcutaneous administration of 50 umol/kg; Inactive. The format is functional, organism-based. Particulars: Limbic system.
Assay [46] deals with Rattus norvegicus. Kind of assay: Locomotor activity in reserpine-pretreated rat at the dose of 100 umol/kg; Accumulation counts/30 min. The format is functional.

pIC50: −log10 of the molar value. The source made the active and inactive calls. No cut-off for these calls is given here.

For orientation: ED50 means the dose that gives a 50% effect, or the effect in half of the subjects. The term pIC50 denotes the negative decadic logarithm of the IC50, by convention in mol/L. A low value points to a high IC50.

T1 sequence (P61169 whole entry): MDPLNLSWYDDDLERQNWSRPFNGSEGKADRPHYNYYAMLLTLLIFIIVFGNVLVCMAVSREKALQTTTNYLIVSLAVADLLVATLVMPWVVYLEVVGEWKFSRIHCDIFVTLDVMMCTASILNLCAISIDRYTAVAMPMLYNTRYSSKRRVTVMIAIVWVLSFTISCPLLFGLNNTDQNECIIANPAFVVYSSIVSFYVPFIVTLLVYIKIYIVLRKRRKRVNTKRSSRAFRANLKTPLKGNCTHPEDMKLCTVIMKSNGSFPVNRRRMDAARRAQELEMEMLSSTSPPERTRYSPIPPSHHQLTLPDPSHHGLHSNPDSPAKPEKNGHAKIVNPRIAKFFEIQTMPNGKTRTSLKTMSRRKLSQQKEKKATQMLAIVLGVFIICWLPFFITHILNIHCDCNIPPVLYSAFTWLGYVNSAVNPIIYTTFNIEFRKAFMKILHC

Consider `Oc1cccc([C@H]2CCCN3CCCC23)c1` (some centres not stated), for which the Control in the assay with Rattus norvegicus [1] was 83%; in the assay on Rattus norvegicus [2] it was 46%; in the assay on Rattus norvegicus [3], 42%; with Rattus norvegicus [4], 37%; in the assay with Rattus norvegicus [5], 46%. Further, the 50% effective dose (ED50) in the assay on Rattus norvegicus [6] came out at 1.7 µmol/kg; with Rattus norvegicus [9], 1.1 µmol/kg. Moreover, the negative logarithm of the IC50 (pIC50) on D(2) dopamine receptor [7] was 5.31; on D(2) dopamine receptor [8] it was 7.35. Moreover, the Locomotor activity in the assay on Rattus norvegicus [10] is listed as 25.

For the compound `Oc1cccc([C@@H]2CCCN3CCCC23)c1` (some centres not stated), the Control worked out at 72% in the assay with Rattus norvegicus [1], 245% in the assay on Rattus norvegicus [11], 153% in the assay on Rattus norvegicus [5] and 135% in the assay with Rattus norvegicus [13]. The pIC50 on D(2) dopamine receptor [7] was 5.19; on D(2) dopamine receptor [8], 6.77. Moreover, in the assay on Rattus norvegicus [12], the Control entry was “inactive”. In the assay on Rattus norvegicus [10], the Locomotor activity came out at 21.

Regarding `Oc1cccc(C2CCCN3CCCCC23)c1` (configuration not stated), the Control in the assay on Rattus norvegicus [14] was 61%; in the assay on Rattus norvegicus [15], 48%; with Rattus norvegicus [16], 142%; in the assay on Rattus norvegicus [17], 54%. Further, the pIC50 at D(2) dopamine receptor [7] is 4.89; on D(2) dopamine receptor [8], 6.24. The Locomotor activity with Rattus norvegicus [18] stood at 14.

Turning to `CCCN(CCc1ccsc1)C1CCc2c(O)cccc2C1` (configuration not stated), the values for the pIC50 at D(2) dopamine receptor [7] and at D(2) dopamine receptor [8] were 8.06 and 9.21, respectively.

Take `CCCN1CCC[C@H](c2cccc(O)c2)C1`: the Control entry in the assay on Rattus norvegicus [19] and in the assay with Rattus norvegicus [27] was “inactive” throughout. Besides, the Control is on record as 40% in the assay on Rattus norvegicus [20]; 45% in the assay with Rattus norvegicus [21]; 86% with Rattus norvegicus [25]; 81% in the assay on Rattus norvegicus [28]; 230% with Rattus norvegicus [29]; 75% in the assay with Rattus norvegicus [30]. Further, the figures for the 50% effective dose (ED50) with Rattus norvegicus [22] and in the assay with Rattus norvegicus [23] were 1 µmol/kg and 1.3 µmol/kg, respectively. For the same compound, the Locomotor activity in the assay on Rattus norvegicus [24] is 78. In addition, the ED50 result in the assay on Rattus norvegicus [26] was “inactive”.

With `CCCN1CCC[C@@H](c2cccc(O)c2)C1` [PRECLAMOL], the Control result with Rattus norvegicus [19] and in the assay on Rattus norvegicus [33] was “inactive” throughout. The Control is listed as 74% with Rattus norvegicus [31], 147% with Rattus norvegicus [21], 95% with Rattus norvegicus [32] and 40% in the assay with Rattus norvegicus [29]. The values for the 50% effective dose (ED50) in the assay with Rattus norvegicus [22] and in the assay with Rattus norvegicus [23] were 0.8 µmol/kg and 1.7 µmol/kg, respectively. Besides, the ED50 result in the assay on Rattus norvegicus [26] was “inactive”. In the assay on Rattus norvegicus [34], the Locomotor activity turned out to be 12.

As for `Oc1cccc(C2CCCN3CCCC23)c1` (racemic), the ED50 result in the assay with Rattus norvegicus [35] was “inactive”. The Control with Rattus norvegicus [1] is listed as 48%; in the assay with Rattus norvegicus [36], 57%. The pIC50 on D(2) dopamine receptor [7] was 5.42; on D(2) dopamine receptor [8], 7.12. Moreover, the Control result in the assay with Rattus norvegicus [37] and in the assay with Rattus norvegicus [39] was “inactive” each time. In the assay with Rattus norvegicus [38], the ED50 came to 0.44 µmol/kg. The Locomotor activity in the assay with Rattus norvegicus [10] amounted to 13.

Regarding `Oc1cccc(C2=CCCN3CCCCC23)c1` (configuration not stated), the ED50 result with Rattus norvegicus [35], with Rattus norvegicus [44] and in the assay on Rattus norvegicus [45] was “inactive” throughout. For the same compound, the Control came out at 45% in the assay on Rattus norvegicus [3]; 200% in the assay on Rattus norvegicus [40]; 165% in the assay with Rattus norvegicus [41]; 51% in the assay with Rattus norvegicus [43]; 82% in the assay on Rattus norvegicus [13]. The Control result with Rattus norvegicus [42] is “inactive”. For the same compound, the negative-log IC50 (pIC50) at D(2) dopamine receptor [7] was 5.28; on D(2) dopamine receptor [8] it was 6.49. Further, the Locomotor activity with Rattus norvegicus [18] came to 8.

Take `O=C(O)C(=O)O.Oc1cccc(C2CCC3CCCCN3C2)c1` (configuration not stated): the Control in the assay on Rattus norvegicus [14] stood at 69%; with Rattus norvegicus [15], 62%; in the assay with Rattus norvegicus [16], 220%; in the assay on Rattus norvegicus [17], 56%. The pIC50 at D(2) dopamine receptor [7] is 4.40; on D(2) dopamine receptor [8] it was 5.10. Moreover, in the assay with Rattus norvegicus [46], the Locomotor activity turned out to be 262.

Values taken from ChEMBL document CHEMBL1124712, “Pre- and postsynaptic dopaminergic activities of indolizidine and quinolizidine derivatives of 3-(3-hydroxyphenyl)-N-(n-propyl)piperidine (3-PPP). Further developments of a dopamine receptor model” (J Med Chem, 1990).
